# ChEMBL document CHEMBL1221207, “Expanding the promiscuity of a natural-product glycosyltransferase by directed evolution” (Nat Chem Biol, 2007)
# Positions count from the first letter of the chain named.
# How the values were obtained:
# [1] = target: T1, Oleandomycin glycosyltransferase (Streptomyces antibioticus) (UniProt Q53685); assay: Activity of Streptomyces antibioticus wild-type OleD assessed as conversion rate of compound to produce glucoside 3 using NDP sugar UDP-glucose after 3 hrs by HPLC
# T1 sequence (whole entry): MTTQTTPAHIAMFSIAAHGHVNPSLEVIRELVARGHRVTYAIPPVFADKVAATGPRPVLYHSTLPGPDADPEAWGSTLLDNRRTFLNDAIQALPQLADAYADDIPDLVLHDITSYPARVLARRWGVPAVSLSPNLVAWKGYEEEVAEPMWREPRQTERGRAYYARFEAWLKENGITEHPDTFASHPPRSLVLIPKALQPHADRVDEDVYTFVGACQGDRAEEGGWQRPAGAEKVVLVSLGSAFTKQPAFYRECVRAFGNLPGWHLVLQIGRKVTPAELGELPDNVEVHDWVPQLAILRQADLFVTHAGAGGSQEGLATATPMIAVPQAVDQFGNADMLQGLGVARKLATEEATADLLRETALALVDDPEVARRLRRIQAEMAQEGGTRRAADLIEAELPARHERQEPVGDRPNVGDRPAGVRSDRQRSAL
# Summary of the method: (§1)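 End-point donor-specificity assay with purified OleD enzyme. Percentage conversion was read after 3 h. Quenched reactions were run by reverse-phase C18 HPLC with a 10–90% CH3CN gradient in 0.1% formic acid/H2O over 20 min at 1 ml min–1, with detection at 254 nm. Products were identified by LC-MS, by comparison to standards where available, and by fluorescence.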
# [2] = test system: T2, Oleandomycin glycosyltransferase (Streptomyces antibioticus), Q53685 [A242V]; assay: Activity of Streptomyces antibioticus OleD A242V mutant assessed as conversion rate of compound to produce glucoside 3 using NDP sugar donor UDP-xylose after 3 hrs by HPLC; summary of the method: as §1
# T2 sequence (whole entry): T1 sequence (whole entry) with A242V
# [3] = test system: T2, Oleandomycin glycosyltransferase (Streptomyces antibioticus), Q53685 [A242V]; assay: Activity of Streptomyces antibioticus OleD A242V mutant assessed as conversion rate of compound to produce glucoside 3 using NDP sugar donor UDP-glucose after 3 hrs by HPLC; summary of the method: as §1
# [4] = test system: T3, Oleandomycin glycosyltransferase (Streptomyces antibioticus), Q53685 [P67T,S132F,A242V]; assay: Activity of Streptomyces antibioticus OleD P67T/S132F/A242V mutant assessed as conversion rate of compound to produce glucoside 3 using NDP sugar UDP-6-azido-glucose after 3 hrs by HPLC; summary of the method: as §1
# T3 sequence (whole entry): T1 sequence (whole entry) with P67T, S132F, A242V
# [5] = test system: T4, Oleandomycin glycosyltransferase (Streptomyces antibioticus), Q53685 [P67T]; assay: Activity of Streptomyces antibioticus OleD P67T mutant assessed as conversion rate of compound to produce glucoside 3 using NDP sugar donor UDP-xylose after 3 hrs by HPLC; summary of the method: as §1
# T4 sequence (whole entry): T1 sequence (whole entry) with P67T
# [6] = test system: T3, Oleandomycin glycosyltransferase (Streptomyces antibioticus), Q53685 [P67T,S132F,A242V]; assay: Activity of Streptomyces antibioticus OleD P67T/S132F/A242V mutant assessed as conversion rate of compound to produce glucoside 3 using NDP sugar UDP-xylose after 3 hrs by HPLC; summary of the method: as §1
# [7] = target: T1, Oleandomycin glycosyltransferase (Streptomyces antibioticus); assay: Activity of Streptomyces antibioticus OleD […] mutant assessed as as rate of glucoside formation measured as nanomoles of product formed per minute per mg of enzyme
compound,measurement,setting,value
Cc1cc(=O)oc2cc(O)ccc12,Activity,[1],13.9%
same,Activity,[2],2%
same,Activity,[3],38%
same,Activity,[4],41%
same,Activity,[5],2%
same,Activity,[6],31%
same,Activity,[7],6.3 nmol/min
